From ChEMBL document CHEMBL4330063, “New naphthopyran analogues of LY290181 as potential tumor vascular-disrupting agents” (Eur J Med Chem, 2019)

Tests used:
Type in all cases: functional, cell-based
HT-29 = test: Antiproliferative activity against human HT-29 cells after 72 hrs by MTT assay; settings: HT-29, 72 h
Summary of the method: (§1)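 MTT read-out after 72 h of continuous exposure. Viability is expressed as percentage of viable cells relative to untreated controls. IC50 comes from dose-response curves. Values are means±SD of four independent experiments (two for some entries). DMSO was below 1%, with vehicle controls at equal DMSO. Precipitation was excluded spectrometrically and microscopically.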

[1] = Antiproliferative activity against human A2780cis cells after 72 hrs by SRB assay
Summary of the method: (§2)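 Ovarian A2780 and cisplatin-resistant A2780cis cells were exposed for 72 h and stained with SRB. IC50 comes from dose-response curves, as means±SD of three independent experiments. Final DMSO was below 1%, with matched vehicle controls.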

A2780 = test: Antiproliferative activity against human A2780 cells after 72 hrs by SRB assay; settings: A2780, 72 h; summary of the method: as §2
518A2 = test: Antiproliferative activity against human 518A2 cells after 72 hrs by MTT assay; settings: for IC50: 518A2, 72 h; summary of the method: as §1

Row | Compound | IC50 (HT-29) | IC50 (A2780) | IC50 [1] | Activity (518A2) | IC50 (518A2)
1 | N#CC1=C(N)Oc2c(ccc3ccccc23)C1c1ccc(S(F)(F)(F)(F)F)cc1 (stereo not given) | 9970 nM | 5160 nM | 5580 nM | Dose-dependent effect | 7130 nM
2 | COc1cc(C2C(C#N)=C(N)Oc3c2ccc2ccccc32)ccc1OCc1ccccc1 (stereo not given) | 5820 nM | 2150 nM | 2340 nM | Dose-dependent effect | 1660 nM
3 | N#CC1=C(N)Oc2c(cc(Cl)c3ccccc23)C1c1ccccc1Cl (stereo not given) | 2030 nM | 912 nM | 973 nM | Dose-dependent effect | 9910 nM
4 | CSc1ccc(C2C(C#N)=C(N)Oc3c2cc(Cl)c2ccccc32)cc1 (stereo not given) | 1540 nM | 1070 nM | 1290 nM | Dose-dependent effect | 1350 nM
5 | N#CC1=C(N)Oc2c(cc(Cl)c3ccccc23)C1c1ccc(C#N)cc1 (stereo not given) | 1590 nM | 1440 nM | 1410 nM | Dose-dependent effect | 753 nM

Molecules with a lower IC50 (HT-29), results first:

Row | IC50 (HT-29) | IC50 (A2780) | Compound | IC50 [1] | Activity (518A2) | IC50 (518A2)
6 | 570 nM | 188 nM | N#CC1=C(N)Oc2c(ccc3ccccc23)C1c1cccc(S(F)(F)(F)(F)F)c1 (stereo not given) | 265 nM | Dose-dependent effect | 505 nM
7 | 1230 nM | 759 nM | N#CC1=C(N)Oc2c(ccc3ccccc23)C1c1ccc(C#N)cc1 (stereo not given) | 774 nM | Dose-dependent effect | 939 nM
8 | 188 nM | 160 nM | COc1c(Br)cc(C2C(C#N)=C(N)Oc3c2cc(Cl)c2ccccc32)cc1Br (stereo not given) | 168 nM | Dose-dependent effect | 144 nM
9 | 1100 nM | 363 nM | CSc1ccc(C2C(C#N)=C(N)Oc3c2ccc2ccccc32)cc1 (stereo not given) | 430 nM | Dose-dependent effect | 1980 nM
10 | 245 nM | 155 nM | N#CC1=C(N)Oc2c(cc(Cl)c3ccccc23)C1c1cccc(Br)c1 (stereo not given) | 166 nM | Dose-dependent effect | 229 nM
